Assay results taken from paper PMC6714550 (Investigational new drugs, 2018).
Read-outs that look alike come from different tables or passages of the source. Blank lines part the entries; values can stand above or below the compound they belong to.

Assays:
[1] = Plasma pharmacokinetics, cycle 1; assay type: in vivo, human
How it was run: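 Patients with advanced GIST took an oral pan-FGFR kinase inhibitor (test compound) once daily at escalating dose levels (25–125 mg), with a second oral tyrosine kinase inhibitor at 400 mg once daily, in 28-day cycles. Blood was sampled at prespecified cycle 1 timepoints. Plasma parent drug, partner drug and its active metabolite were measured by validated LC-MS/MS.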

[2] = tested on: patients with imatinib refractory advanced GIST; assay: Safety and tolerability, DLT and MTD; settings: schedule A, in combination with 400mg of imatinib
[3] = tested on: advanced GIST; settings: cited from earlier work
[4] = dose level −1 (BGJ398 50mg qd, imatinib 400mg qd), day 1, n=1
[5] = second and third line options in GIST

Structure (SMILES): CCN1CCN(c2ccc(Nc3cc(N(C)C(=O)Nc4c(Cl)c(OC)cc(OC)c4Cl)ncn3)cc2)CC1 [BGJ398]
- AUC (0–24h) ([1]; dose level 1 (BGJ398 75mg qd, imatinib 400mg qd), day 1, n=9, mean): 487 (32 – 1153) h x ng/mL
- AUC (0–24h) ([1]; dose level 2 (BGJ398 100mg qd, imatinib 400mg qd), day 1, n=1): 309 h x ng/mL
- AUC (0–24h) [1, 4]: 25 h x ng/mL
- Tmax [1, 4]: 4 h
- Tmax ([1]; human, plasma, oral): 5 h
- maximum tolerated dose (dose level −1) [2]: 50 mg

- Concentration of metabolite day 1 24hr ([1]; dose level 1 (BGJ398 75mg qd, imatinib 400mg qd), n=9, mean): 149 (56 – 395) ng/mL
- Concentration of metabolite day 1 24hr ([1]; dose level 2 (BGJ398 100mg qd, imatinib 400mg qd), n=1): 1040 ng/mL
- Concentration of metabolite day 1 24hr ([1]; dose level −1 (BGJ398 50mg qd, imatinib 400mg qd), n=3, mean): 54 (26 – 84) ng/mL
- Concentration of metabolite day 1 24hr ([1]; dose level −2 (BGJ398 25mg qd, imatinib 400mg qd), n=3, mean): 131 (67 – 209) ng/mL
Structure (SMILES): Cc1ccc(NC(=O)c2ccc(CN3CCNCC3)cc2)cc1Nc1nccc(-c2cccnc2)n1 [CGP 74588]

Structure (SMILES): Cc1ccc(NC(=O)c2ccc(CN3CCN(C)CC3)cc2)cc1Nc1nccc(-c2cccnc2)n1 [imatinib]
- objective response rate ([3]; first-line, advanced GIST): approximately 50%
- overall disease control rate ([3]; first-line, advanced GIST): 80%
- median progression free survival ([3]; following initiation of imatinib therapy): 20–24 months
- median PFS ([3]; imatinib re-challenge): 1.8 months
- median PFS, 95% CI ([3]; imatinib re-challenge): 1.7–3.6 months

Structure (SMILES): CNC(=O)c1cc(Oc2ccc(NC(=O)Nc3ccc(Cl)c(C(F)(F)F)c3)c(F)c2)ccn1 [regorafenib]
- median PFS [3, 5]: 4–6 months
- response rate [3, 5]: 4–7%

Structure (SMILES): CCN(CC)CCNC(=O)c1c(C)[nH]c(/C=C2\C(=O)Nc3ccc(F)cc32)c1C [sunitinib]
- median PFS [3, 5]: 4–6 months
- response rate [3, 5]: 4–7%
